This note sets out measurements from ChEMBL document CHEMBL1133563, “Development of new hydroxamate matrix metalloproteinase inhibitors derived from functionalized 4-aminoprolines” (J Med Chem, 2000).

One assay has as its target Stromelysin-1 (Homo sapiens, UniProt P08254). Put plainly: In vitro inhibitory activity against matrix metalloprotease -3 (stromelysin).
The target of the next assay is T1, Matrilysin (Homo sapiens, UniProt P09237).
T1 sequence (P09237 whole entry): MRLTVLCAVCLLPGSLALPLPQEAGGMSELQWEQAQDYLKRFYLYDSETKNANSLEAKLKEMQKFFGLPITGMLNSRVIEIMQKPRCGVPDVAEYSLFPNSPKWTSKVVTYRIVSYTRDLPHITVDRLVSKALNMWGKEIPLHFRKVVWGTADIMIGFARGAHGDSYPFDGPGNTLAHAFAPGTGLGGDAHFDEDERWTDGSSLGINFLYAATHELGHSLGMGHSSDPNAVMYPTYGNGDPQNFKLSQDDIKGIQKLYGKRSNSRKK
Put plainly: In vitro inhibitory activity against matrix metalloprotease-7 (matrilysin, MMP-7). Put shortly:
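Human recombinant truncated enzymes, final MMP-1 8 nM, MMP-3 16 nM, MMP-7 2 nM. Quenched-fluorescence assay with Mca-Pro-Leu-Gly-Leu-Dpa-Ala-Arg-NH₂ (4 µM) in 50 mM Tris pH 7.5, 0.2 M NaCl, 5 mM CaCl₂, 0.02% Brij-35 at 25 °C. Fluorescence (ex 328/em 393 nm) read kinetically for 30 min.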

The next assay concerns the target Collagenase 3 (Homo sapiens, UniProt P45452). Put plainly: In vitro inhibitory activity against human recombinant matrix metalloprotease-13 (collagenase-3).
A further assay has as its target T2, Interstitial collagenase (Homo sapiens, UniProt P03956).
T2 sequence (P03956 whole entry): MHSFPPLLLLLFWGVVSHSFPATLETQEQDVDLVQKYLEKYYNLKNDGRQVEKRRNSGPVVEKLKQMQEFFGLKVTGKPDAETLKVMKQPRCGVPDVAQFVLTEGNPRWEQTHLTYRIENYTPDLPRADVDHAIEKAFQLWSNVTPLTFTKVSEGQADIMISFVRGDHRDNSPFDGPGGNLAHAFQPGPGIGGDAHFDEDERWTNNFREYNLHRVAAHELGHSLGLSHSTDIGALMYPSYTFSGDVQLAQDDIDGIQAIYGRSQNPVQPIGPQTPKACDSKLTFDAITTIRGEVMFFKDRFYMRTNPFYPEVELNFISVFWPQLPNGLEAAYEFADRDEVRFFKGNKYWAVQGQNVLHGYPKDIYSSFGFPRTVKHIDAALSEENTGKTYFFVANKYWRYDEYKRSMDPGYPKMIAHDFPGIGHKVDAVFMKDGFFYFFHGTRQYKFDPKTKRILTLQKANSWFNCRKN
Put plainly: In vitro inhibitory activity against matrix metalloprotease -1 (collagenase-1).

pIC50: −log10 of the molar value.

Sequence of Stromelysin-1 (P08254 whole entry): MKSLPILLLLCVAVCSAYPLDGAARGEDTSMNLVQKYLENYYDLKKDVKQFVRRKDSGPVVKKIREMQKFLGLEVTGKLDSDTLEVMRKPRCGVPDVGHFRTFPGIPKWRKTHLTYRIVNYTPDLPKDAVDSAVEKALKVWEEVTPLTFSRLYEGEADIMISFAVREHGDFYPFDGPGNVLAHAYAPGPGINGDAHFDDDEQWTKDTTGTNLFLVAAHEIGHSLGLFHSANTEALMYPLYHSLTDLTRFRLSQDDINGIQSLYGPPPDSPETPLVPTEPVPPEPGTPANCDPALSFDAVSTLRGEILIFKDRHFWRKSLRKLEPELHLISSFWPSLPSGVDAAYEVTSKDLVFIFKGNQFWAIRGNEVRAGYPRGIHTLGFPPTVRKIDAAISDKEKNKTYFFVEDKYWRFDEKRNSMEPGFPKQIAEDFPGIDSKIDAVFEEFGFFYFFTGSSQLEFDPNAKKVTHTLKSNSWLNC

Consider `O=C(NO)[C@H]1C[C@H](N2CCCC2)CN1S(=O)(=O)c1ccc(Oc2ccc(F)cc2)cc1`, for which the pIC50 against Stromelysin-1 was 8.40; at Matrilysin it was 6.07; at Collagenase 3, above 9.40; against Interstitial collagenase it was 7.70.
Take `COc1ccc(S(=O)(=O)N2C[C@@H](NCCc3ccccc3)C[C@@H]2C(=O)NO)cc1`: the negative logarithm of the IC50 (pIC50) was 7.24 against Stromelysin-1, 5.85 against Matrilysin and 6.25 against Interstitial collagenase.
As to `CCCCOc1ccc(S(=O)(=O)N2C[C@@H](N3CCCS3(=O)=O)C[C@@H]2C(=O)NO)cc1`, the pIC50 on Stromelysin-1 was 7.89; at Matrilysin, 6.17; at Collagenase 3, above 9.40; on Interstitial collagenase, 6.64.
With `CCCCCc1ccc(S(=O)(=O)N2C[C@@H](N3CCOCC3)C[C@@H]2C(=O)NO)cc1`, the negative-log IC50 (pIC50) against Stromelysin-1 was 7.92; against Matrilysin it was 5.13; at Collagenase 3 it was 9.15.
`COc1ccc(S(=O)(=O)N2C[C@@H](NC(=O)c3ccc(-c4ccccc4)cc3)C[C@@H]2C(=O)NO)cc1`: the negative logarithm of the IC50 (pIC50) at Stromelysin-1 was 6.40; at Interstitial collagenase, below 6.00.
Take `CCCOc1ccc(S(=O)(=O)N2C[C@@H](NC(=O)[C@H](C)O)C[C@@H]2C(=O)NO)cc1`: the pIC50 was 8.10 against Stromelysin-1, 5.46 against Matrilysin, 9.00 at Collagenase 3 and 6.85 against Interstitial collagenase.
In the case of `CCCCOc1ccc(S(=O)(=O)N2C[C@@H](NC(=O)[C@@H](O)CC(C)C)C[C@@H]2C(=O)NO)cc1`, the negative-log IC50 (pIC50) at Stromelysin-1 was 8.00; against Matrilysin, 5.62; at Collagenase 3 it was 9.05; on Interstitial collagenase it was 6.36.
In the case of `CC(C)COc1ccc(S(=O)(=O)N2C[C@@H](N3C(=O)CN(C)C3=O)C[C@@H]2C(=O)NO)cc1`, the pIC50 is 8.52 against Stromelysin-1, 5.64 against Matrilysin, 8.55 on Collagenase 3 and 6.52 against Interstitial collagenase.
As to `CS(=O)(=O)N[C@H]1C[C@H](C(=O)NO)N(S(=O)(=O)c2ccc(Oc3ccncc3)cc2)C1`, the negative logarithm of the IC50 (pIC50) was 7.66 on Stromelysin-1, below 5.00 against Matrilysin, 9.10 at Collagenase 3 and 6.35 against Interstitial collagenase.
Consider `CCCOc1ccc(S(=O)(=O)N2C[C@@H](NC(=O)COC)C[C@@H]2C(=O)NO)cc1`, for which the negative-log IC50 (pIC50) is 7.52 at Stromelysin-1, below 5.00 against Matrilysin, 8.52 on Collagenase 3 and 6.30 against Interstitial collagenase.
For `CCCOc1ccc(S(=O)(=O)N2C[C@@H](N3CCCS3(=O)=O)C[C@@H]2C(=O)NO)cc1`, the pIC50 on Stromelysin-1 was 8.10; at Matrilysin, 6.08; at Collagenase 3 it was above 9.40; at Interstitial collagenase, 7.00.
Regarding `CCCCOc1ccc(S(=O)(=O)N2C[C@@H](NC(=O)COC)C[C@@H]2C(=O)NO)cc1`, the pIC50 is 7.85 against Stromelysin-1, 5.31 at Matrilysin, 9.15 at Collagenase 3 and 5.92 on Interstitial collagenase.
With `COc1ccc(S(=O)(=O)N2C[C@@H](N(C)S(C)(=O)=O)C[C@@H]2C(=O)NO)cc1`, the negative logarithm of the IC50 (pIC50) was 8.22 at Stromelysin-1, 6.28 at Matrilysin, 9.30 on Collagenase 3 and 7.72 against Interstitial collagenase.
Take `CCCCOc1ccc(S(=O)(=O)N2C[C@@H](NC(=O)[C@@H](O)C(C)C)C[C@@H]2C(=O)NO)cc1`: the pIC50 at Stromelysin-1 was 8.10; on Matrilysin it was 5.77; on Collagenase 3 it was 9.10; against Interstitial collagenase, 6.57.
In the case of `CN1CC(=O)N([C@H]2C[C@H](C(=O)NO)N(S(=O)(=O)c3ccc(Oc4ccncc4)cc3)C2)C1=O`, the pIC50 is 7.96 against Stromelysin-1, 5.13 against Matrilysin, 9.15 at Collagenase 3 and 6.22 on Interstitial collagenase.
For `O=C(NO)[C@H]1C[C@H](N2CCCCC2)CN1S(=O)(=O)c1ccc(Oc2ccccc2)cc1` the same measures were 8.10, 6.21, above 9.40 and 7.77.
The corresponding values for `CN1CC(=O)N([C@H]2C[C@H](C(=O)NO)N(S(=O)(=O)c3ccc(Oc4ccccc4)cc3)C2)C1=O` are 8.22, 6.51, above 9.40 and 7.68.
For `CCOc1ccc(S(=O)(=O)N2C[C@@H](N3C(=O)CN(C)C3=O)C[C@@H]2C(=O)NO)cc1` the same measures were 7.48, 5.12, 8.40 and 6.24.
Take `COc1ccc(S(=O)(=O)N2C[C@@H](N3CCCS3(=O)=O)C[C@@H]2C(=O)NO)cc1`: the pIC50 against Stromelysin-1 was 7.89; on Matrilysin it was 5.85; on Collagenase 3, 9.40; on Interstitial collagenase it was 7.38.
With `CCCOc1ccc(S(=O)(=O)N2C[C@@H](N3C(=O)CN(C)C3=O)C[C@@H]2C(=O)NO)cc1`, the pIC50 is 8.05 at Stromelysin-1, 5.59 against Matrilysin, 9.52 on Collagenase 3 and 6.59 against Interstitial collagenase.
With `CCCCCc1ccc(S(=O)(=O)N2C[C@@H](N3CCCCC3)C[C@@H]2C(=O)NO)cc1`, the pIC50 against Stromelysin-1 is 7.92; at Matrilysin, 5.01; on Collagenase 3, 9.05; against Interstitial collagenase it was 5.70.
Turning to `COc1ccc(S(=O)(=O)N2C[C@@H](N3CCS(=O)(=O)CC3)C[C@@H]2C(=O)NO)cc1`, the negative logarithm of the IC50 (pIC50) at Stromelysin-1 was 7.64; on Matrilysin, 5.15; on Collagenase 3, 9.00; against Interstitial collagenase, 6.52.
With `CCCCOc1ccc(S(=O)(=O)N2C[C@@H](NC(=O)[C@H](C)O)C[C@@H]2C(=O)NO)cc1`, the pIC50 against Stromelysin-1 was 8.00; against Matrilysin it was 5.38; at Collagenase 3, 9.05; against Interstitial collagenase, 5.92.
On to `CCCCOc1ccc(S(=O)(=O)N2C[C@@H](N)C[C@@H]2C(=O)NO)cc1`, for which the negative-log IC50 (pIC50) on Stromelysin-1 is 8.10; against Interstitial collagenase, 6.42.
On to `CNC(=O)N[C@H]1C[C@H](C(=O)NO)N(S(=O)(=O)c2ccc(OC)cc2)C1`, for which the pIC50 against Stromelysin-1 was 6.52; at Collagenase 3, 7.57; on Interstitial collagenase, 5.51.
As to `CCCOc1ccc(S(=O)(=O)N2C[C@@H](N3CCCCC3)C[C@@H]2C(=O)NO)cc1`, the pIC50 is 8.05 against Stromelysin-1, 6.21 against Matrilysin, 9.40 at Collagenase 3 and 6.68 against Interstitial collagenase.
Take `COc1ccc(S(=O)(=O)N2C[C@@H](N3C(=O)CN(C)C3=O)C[C@@H]2C(=O)NO)cc1`: the negative-log IC50 (pIC50) against Stromelysin-1 was 8.10; against Matrilysin it was 5.74; at Collagenase 3 it was 9.30; on Interstitial collagenase, 6.70.
The corresponding values for `O=C(NO)[C@H]1C[C@H](N2CCOCC2)CN1S(=O)(=O)c1ccc(Oc2ccccc2)cc1` are 8.15, 6.15, above 9.40 and 7.72.
The corresponding values for `O=C(NO)[C@H]1C[C@H](N2CCCC2)CN1S(=O)(=O)c1ccc(Oc2ccccc2)cc1` are 8.30, 6.10, above 9.40 and 7.72.
On to `CCCCOc1ccc(S(=O)(=O)N2C[C@@H](NS(=O)(=O)c3cn(C)cn3)C[C@@H]2C(=O)NO)cc1`, for which the figures for the pIC50 against Stromelysin-1 and at Interstitial collagenase were 8.22 and 6.15, respectively.
Regarding `CCCN[C@H]1C[C@H](C(=O)NO)N(S(=O)(=O)c2ccc(OC)cc2)C1`, the negative-log IC50 (pIC50) was 7.06 against Stromelysin-1, 5.66 against Matrilysin and 8.30 at Collagenase 3.

As a reminder, the pIC50 is the negative decadic logarithm of the IC50, by convention in mol/L.
